Legend:
Plasmodium berghei [1] = assay: Antimalarial activity against Plasmodium berghei infected in Swiss Webster mouse assessed as mouse survival rate at 11 mg/kg administered once daily via oral gavage for 4 consecutive days beginning 1 hr after infection measured on day 5 post infection relative to control; type: functional
In short: (§1)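 P. berghei-infected erythrocytes taken from a previously infected mouse were injected intraperitoneally. Oral dosing, once daily for 4 consecutive days, began 1 h after infection, in polyethylene glycol 300/propylene glycol/water (55/25/20 by weight). Chloroquine at 30 mg/kg was the positive control, with a vehicle-only group. Percent survival was recorded daily from day 4 to day 20.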

Plasmodium berghei [2] = assay: Antimalarial activity against Plasmodium berghei infected in Swiss Webster mouse assessed as mouse survival rate at 3 mg/kg administered once daily via oral gavage for 4 consecutive days beginning 1 hr after infection measured on day 6 post infection relative to control; type: functional; in short: as §1
Plasmodium falciparum [3] = assay: Antimalarial activity against chloroquine-sensitive Plasmodium falciparum 3D7 infected in human erythrocytes assessed as reduction in [3H]-hypoxanthine incorporation preincubated for 24 hrs followed by [3H]-hypoxanthine addition measured after 24 hrs by scintillation counting method; type: functional, cell-based
In short: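 P. falciparum 3D7 cultures were exposed to the compound for 48 h, with atovaquone as the reference control. IC50 was taken from three replicates.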

Plasmodium berghei [4] = assay: Antimalarial activity against Plasmodium berghei infected in Swiss Webster mouse assessed as mouse survival rate at 100 mg/kg administered once daily via oral gavage for 4 consecutive days beginning 1 hr after infection measured on day 6 post infection relative to control; type: functional
In short: (§2)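 Mice given an intraperitoneal injection of P. berghei-infected erythrocytes taken from a previously infected animal. Oral dosing once daily for 4 consecutive days, starting 1 h after infection. Vehicle: polyethylene glycol 300/propylene glycol/water (weight ratio 55/25/20). Percent survival recorded daily from day 4 to day 20. Chloroquine 30 mg/kg and vehicle-only groups served as controls.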

Plasmodium berghei [5] = assay: Antimalarial activity against Plasmodium berghei infected in Swiss Webster mouse assessed as mouse survival rate at 100 mg/kg administered once daily via oral gavage for 4 consecutive days beginning 1 hr after infection measured on day 12 post infection relative to control; type: functional; in short: as §2
Plasmodium berghei [6] = assay: Antimalarial activity against Plasmodium berghei infected in Swiss Webster mouse assessed as mouse survival rate at 3 mg/kg administered once daily via oral gavage for 4 consecutive days beginning 1 hr after infection measured on day 4 post infection relative to control; type: functional; in short: as §1
Plasmodium berghei [7] = assay: Antimalarial activity against Plasmodium berghei infected in Swiss Webster mouse assessed as mouse survival rate at 100 mg/kg administered once daily via oral gavage for 4 consecutive days beginning 1 hr after infection measured on day 11 post infection relative to control; type: functional; in short: as §2
Plasmodium berghei [8] = assay: Antimalarial activity against Plasmodium berghei infected in Swiss Webster mouse assessed as mouse survival rate at 1 mg/kg administered once daily via oral gavage for 4 consecutive days beginning 1 hr after infection measured on day 4 post infection relative to control; type: functional; in short: as §2
Plasmodium berghei [9] = assay: Antimalarial activity against Plasmodium berghei infected in Swiss Webster mouse assessed as mouse survival rate at 33 mg/kg administered once daily via oral gavage for 4 consecutive days beginning 1 hr after infection measured on day 5 post infection relative to control; type: functional; in short: as §1
Plasmodium berghei [10] = assay: Antimalarial activity against Plasmodium berghei infected in Swiss Webster mouse assessed as mouse survival rate at 1 mg/kg administered once daily via oral gavage for 4 consecutive days beginning 1 hr after infection measured on day 7 post infection relative to control; type: functional; in short: as §2
Plasmodium berghei [11] = assay: Antimalarial activity against Plasmodium berghei infected in Swiss Webster mouse assessed as mouse survival rate at 33 mg/kg administered once daily via oral gavage for 4 consecutive days beginning 1 hr after infection measured on day 8 post infection relative to control; type: functional; in short: as §1
Plasmodium berghei [12] = assay: Antimalarial activity against Plasmodium berghei infected in Swiss Webster mouse assessed as mouse survival rate at 100 mg/kg administered once daily via oral gavage for 4 consecutive days beginning 1 hr after infection measured on day 8 post infection relative to control; type: functional; in short: as §2
Plasmodium berghei [13] = assay: Antimalarial activity against Plasmodium berghei infected in Swiss Webster mouse assessed as mouse survival rate at 1 mg/kg administered once daily via oral gavage for 4 consecutive days beginning 1 hr after infection measured on day 6 post infection relative to control; type: functional; in short: as §2
Plasmodium berghei [14] = assay: Antimalarial activity against Plasmodium berghei infected in Swiss Webster mouse assessed as mouse survival rate at 11 mg/kg administered once daily via oral gavage for 4 consecutive days beginning 1 hr after infection measured on day 4 post infection relative to control; type: functional; in short: as §1
Plasmodium berghei [15] = assay: Antimalarial activity against Plasmodium berghei infected in Swiss Webster mouse assessed as mouse survival rate at 11 mg/kg administered once daily via oral gavage for 4 consecutive days beginning 1 hr after infection measured on day 6 post infection relative to control; type: functional; in short: as §1
Plasmodium berghei [16] = assay: Antimalarial activity against Plasmodium berghei infected in Swiss Webster mouse assessed as mouse survival rate at 33 mg/kg administered once daily via oral gavage for 4 consecutive days beginning 1 hr after infection measured on day 9 post infection relative to control; type: functional; in short: as §1
Plasmodium falciparum [17] = assay: Antimalarial activity against chloroquine-resistant Plasmodium falciparum W2 infected in human erythrocytes after 48 hrs by YOYO-1 dye based flow cytometric analysis; type: functional, cell-based; conditions: W2, 48 h
In short: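 P. falciparum W2 cultures were exposed to the compound for 48 h, with artemisinin and chloroquine as reference controls. IC50 was taken from two independent replicates.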

Plasmodium berghei [18] = assay: Antimalarial activity against Plasmodium berghei infected in Swiss Webster mouse assessed as mouse survival rate at 33 mg/kg administered once daily via oral gavage for 4 consecutive days beginning 1 hr after infection measured on day 6 post infection relative to control; type: functional; in short: as §1
Plasmodium berghei [19] = assay: Antimalarial activity against Plasmodium berghei infected in Swiss Webster mouse assessed as mouse survival rate at 3 mg/kg administered once daily via oral gavage for 4 consecutive days beginning 1 hr after infection measured on day 5 post infection relative to control; type: functional; in short: as §1
Plasmodium berghei [20] = assay: Antimalarial activity against Plasmodium berghei infected in Swiss Webster mouse assessed as mouse survival rate administered once daily via oral gavage for 4 consecutive days beginning 1 hr after infection measured on day 4 post infection; type: functional; in short: as §2
Plasmodium berghei [21] = assay: Antimalarial activity against Plasmodium berghei infected in Swiss Webster mouse assessed as mouse survival rate at 100 mg/kg administered once daily via oral gavage for 4 consecutive days beginning 1 hr after infection measured on day 13 post infection relative to control; type: functional; in short: as §2
Plasmodium berghei [22] = assay: Antimalarial activity against Plasmodium berghei infected in Swiss Webster mouse assessed as mouse survival rate at 3 mg/kg administered once daily via oral gavage for 4 consecutive days beginning 1 hr after infection measured on day 7 post infection relative to control; type: functional; in short: as §1
Plasmodium berghei [23] = assay: Antimalarial activity against Plasmodium berghei infected in Swiss Webster mouse assessed as mouse survival rate at 1 mg/kg administered once daily via oral gavage for 4 consecutive days beginning 1 hr after infection measured on day 5 post infection relative to control; type: functional; in short: as §2
Plasmodium berghei [24] = assay: Antimalarial activity against Plasmodium berghei infected in Swiss Webster mouse assessed as mouse survival rate at 33 mg/kg administered once daily via oral gavage for 4 consecutive days beginning 1 hr after infection measured on day 4 post infection relative to control; type: functional; in short: as §1
Plasmodium berghei [25] = assay: Antimalarial activity against Plasmodium berghei infected in Swiss Webster mouse assessed as mouse survival rate at 33 mg/kg administered once daily via oral gavage for 4 consecutive days beginning 1 hr after infection measured on day 7 post infection relative to control; type: functional; in short: as §1
Plasmodium berghei [26] = assay: Antimalarial activity against Plasmodium berghei infected in Swiss Webster mouse assessed as mouse survival rate at 100 mg/kg administered once daily via oral gavage for 4 consecutive days beginning 1 hr after infection measured on day 5 post infection relative to control; type: functional; in short: as §2
Plasmodium berghei [27] = assay: Antimalarial activity against Plasmodium berghei infected in Swiss Webster mouse assessed as mouse survival rate at 100 mg/kg administered once daily via oral gavage for 4 consecutive days beginning 1 hr after infection measured on day 10 post infection relative to control; type: functional; in short: as §2
Plasmodium berghei [28] = assay: Antimalarial activity against Plasmodium berghei infected in Swiss Webster mouse assessed as mouse survival rate at 100 mg/kg administered once daily via oral gavage for 4 consecutive days beginning 1 hr after infection measured on day 14 post infection relative to control; type: functional; in short: as §2
Plasmodium berghei [29] = assay: Antimalarial activity against Plasmodium berghei infected in Swiss Webster mouse assessed as mouse survival rate at 100 mg/kg administered once daily via oral gavage for 4 consecutive days beginning 1 hr after infection measured on day 7 post infection relative to control; type: functional; in short: as §2
Plasmodium berghei [30] = assay: Antimalarial activity against Plasmodium berghei infected in Swiss Webster mouse assessed as mouse survival rate at 100 mg/kg administered once daily via oral gavage for 4 consecutive days beginning 1 hr after infection measured on day 9 post infection relative to control; type: functional; in short: as §2
Plasmodium berghei [31] = assay: Antimalarial activity against Plasmodium berghei infected in Swiss Webster mouse assessed as mouse survival rate at 11 mg/kg administered once daily via oral gavage for 4 consecutive days beginning 1 hr after infection measured on day 7 post infection relative to control; type: functional; in short: as §1
Plasmodium berghei [32] = assay: Antimalarial activity against Plasmodium berghei infected in Swiss Webster mouse assessed as mouse survival rate at 100 mg/kg administered once daily via oral gavage for 4 consecutive days beginning 1 hr after infection measured on day 4 post infection relative to control; type: functional; in short: as §2

Cc1c(Oc2cnc(C(=O)N[C@@H](CO)C(C)C)cn2)ccc2c1B(O)OC2
40%: survival at 100 mg/kg (Plasmodium berghei [5]) | survival at 100 mg/kg (Plasmodium berghei [7]) | survival at 100 mg/kg (Plasmodium berghei [21]) | survival at 100 mg/kg (Plasmodium berghei [27]) | survival at 100 mg/kg (Plasmodium berghei [28])
26.7 mg/kg: ED90 (Plasmodium berghei [20])
100%: survival at 11 mg/kg (Plasmodium berghei [1]) | survival at 3 mg/kg (Plasmodium berghei [2]) | survival at 100 mg/kg (Plasmodium berghei [4]) | survival at 3 mg/kg (Plasmodium berghei [6]) | survival at 1 mg/kg (Plasmodium berghei [8]) | survival at 33 mg/kg (Plasmodium berghei [9]) | survival at 100 mg/kg (Plasmodium berghei [12]) | survival at 1 mg/kg (Plasmodium berghei [13]) | survival at 11 mg/kg (Plasmodium berghei [14]) | survival at 11 mg/kg (Plasmodium berghei [15]) | survival at 33 mg/kg (Plasmodium berghei [18]) | survival at 3 mg/kg (Plasmodium berghei [19]) | survival at 1 mg/kg (Plasmodium berghei [23]) | survival at 33 mg/kg (Plasmodium berghei [24]) | survival at 100 mg/kg (Plasmodium berghei [26]) | survival at 100 mg/kg (Plasmodium berghei [29]) | survival at 100 mg/kg (Plasmodium berghei [30]) | survival at 100 mg/kg (Plasmodium berghei [32])
0.466 µM: IC50 (Plasmodium falciparum [3])
80%: survival at 33 mg/kg (Plasmodium berghei [11]) | survival at 33 mg/kg (Plasmodium berghei [25])
0%: survival at 1 mg/kg (Plasmodium berghei [10]) | survival at 33 mg/kg (Plasmodium berghei [16]) | survival at 3 mg/kg (Plasmodium berghei [22]) | survival at 11 mg/kg (Plasmodium berghei [31])
0.149 µM: IC50 (Plasmodium falciparum [17])

Reference: ChEMBL document CHEMBL4038305, “Benzoxaborole Antimalarial Agents. Part 5. Lead Optimization of Novel Amide Pyrazinyloxy Benzoxaboroles and Identification of a Preclinical Candidate” (J Med Chem, 2017)
